Measured values reported in ChEMBL document CHEMBL1143448, “1,8-Naphthyridin-4-one derivatives as new ligands of A2A adenosine receptors” (Bioorg Med Chem Lett, 2005).

What was measured:
[1] = biological target: T1, Adenosine receptor A1 (Bos taurus, UniProt P28190); assay: Inhibition of [3H]CHA binding to adenosine A1 receptor of bovine brain cortical membrane
T1 sequence (P28190 whole entry): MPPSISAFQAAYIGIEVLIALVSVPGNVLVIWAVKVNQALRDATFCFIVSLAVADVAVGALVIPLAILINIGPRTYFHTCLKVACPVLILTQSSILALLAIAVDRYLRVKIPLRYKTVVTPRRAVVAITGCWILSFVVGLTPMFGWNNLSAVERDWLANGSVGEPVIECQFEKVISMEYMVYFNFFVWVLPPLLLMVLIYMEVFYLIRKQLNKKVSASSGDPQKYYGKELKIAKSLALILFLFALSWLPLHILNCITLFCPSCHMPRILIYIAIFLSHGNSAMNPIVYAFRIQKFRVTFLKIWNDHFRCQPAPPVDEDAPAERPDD
Method in brief: (§1)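 A1 affinity was taken from displacement of specific [3H]N6-cyclohexyladenosine ([3H]CHA, agonist radioligand) binding in bovine or human cortical membranes. Values are given as Ki in nM ± error.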

[2] = biological target: T2, Adenosine receptor A1 (Homo sapiens, UniProt P30542); assay: Inhibition of [3H]CHA binding to adenosine A1 receptor of human brain cortical membrane; method in brief: as §1
T2 sequence (P30542 whole entry): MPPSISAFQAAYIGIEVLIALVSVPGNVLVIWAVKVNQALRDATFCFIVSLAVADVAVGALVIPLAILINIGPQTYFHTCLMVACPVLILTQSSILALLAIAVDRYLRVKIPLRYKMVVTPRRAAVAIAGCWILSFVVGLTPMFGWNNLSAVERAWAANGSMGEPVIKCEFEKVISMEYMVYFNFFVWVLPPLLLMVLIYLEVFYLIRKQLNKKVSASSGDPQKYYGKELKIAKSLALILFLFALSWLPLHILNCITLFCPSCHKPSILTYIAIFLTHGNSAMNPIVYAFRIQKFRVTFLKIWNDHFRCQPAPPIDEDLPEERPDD

[3] = biological target: Adenosine receptor A2a (Bos taurus); assay: Inhibition of [3H]CGS-21680 binding to adenosine A2a receptor of bovine striatal membrane
[4] = biological target: Adenosine receptor A2a (Homo sapiens, UniProt P29274); assay: Inhibition of [3H]CGS-21680 binding to adenosine A2a receptor of human striatal membrane
Method in brief: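 Competition binding to striatal membranes from bovine or human brain, measuring displacement of the specific binding of the tritiated agonist [3H]CGS21680 (2-[[p-(2-carboxyethyl)phenyl]ethyl]amino-5'-N-ethylcarboxamidoadenosine). Affinity reported as Ki (nM) ± error.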

Adenosine receptor A2a, sequence (P29274 whole entry): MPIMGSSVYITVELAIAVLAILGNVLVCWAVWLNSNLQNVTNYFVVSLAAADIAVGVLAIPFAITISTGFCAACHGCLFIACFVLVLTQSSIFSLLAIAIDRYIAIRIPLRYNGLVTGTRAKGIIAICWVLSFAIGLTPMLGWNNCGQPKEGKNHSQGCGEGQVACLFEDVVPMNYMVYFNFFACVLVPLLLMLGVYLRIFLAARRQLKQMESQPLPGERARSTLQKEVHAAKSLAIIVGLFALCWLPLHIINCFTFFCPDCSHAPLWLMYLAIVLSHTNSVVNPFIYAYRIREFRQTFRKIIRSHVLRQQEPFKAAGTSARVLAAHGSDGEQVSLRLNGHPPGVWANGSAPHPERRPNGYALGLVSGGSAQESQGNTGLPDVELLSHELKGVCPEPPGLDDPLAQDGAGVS

Structure (SMILES)	Ki [1] [µM]	Ki [2] [µM]	Ki [3] [µM]	Ki [4] [µM]
Cc1ccc2c(O)c(C(=O)NCc3ccccc3)cnc2n1	0.28	0.63	–	–
Cc1ccc2c(O)c(C(=O)NC(C)c3ccccc3)cnc2n1 (configuration not stated)	0.418	0.717	–	–
CC(=O)Nc1ccc2c(O)c(C(=O)NCc3ccccc3)cnc2n1	> 10	–	6.78	–
O=C(NCc1ccccc1)c1cnc2nc(NCc3ccccc3)ccc2c1O	0.677	–	> 10	–
Cc1ccc2c(O)c(C(=O)NCc3ccc(Cl)cc3)cnc2n1	1.74	1.63	–	–
O=C(NCc1ccccc1)c1cnc2ncccc2c1O	2.75	–	1.17	–
CCOC(=O)c1cnc2nc(C)ccc2c1O	> 10	–	–	–
Cc1ccc2c(O)c(C(=O)OCc3ccccc3)cnc2n1	> 10	–	> 10	–
Cc1ccc2c(O)c(C(=O)NCc3ccc(N)cc3)cnc2n1	2.86	–	0.146	–
Nc1ccc2c(O)c(C(=O)NCc3ccc(Cl)cc3)cnc2n1	4.49	6.24	0.54	0.5
Cc1ccc2c(O)c(CC(=O)NC3CCCCC3)cnc2n1	> 10	> 10	–	–
Cc1ccc2c(O)c(C(=O)NC3CCC(C)CC3)cnc2n1 (configuration not stated)	6	5.6	0.39	0.36
Cc1ccc2c(S)c(Cc3ccccc3)cnc2n1	6.33	–	–	–
Cc1ccc2c(O)c(CC(=O)NCc3ccccc3)cnc2n1	> 10	> 10	> 10	0.87
Cc1ccc2c(O)c(C(=O)NC3CCCCC3)cnc2n1	> 10	> 10	–	–
Cc1ccc(CNC(=O)c2cnc3nc(C)ccc3c2O)cc1	–	1.58	–	–
Cc1ccc2c(O)c(C(=O)NCCc3ccccc3)cnc2n1	0.68	0.73	0.14	0.15
CN(C)c1ccc2c(O)c(C(=O)NCc3ccccc3)cnc2n1	0.122	–	0.057	–

The remaining lines, values ahead:

Ki [1] [µM]	Ki [2] [µM]	Ki [3] [µM]	Ki [4] [µM]	Structure (SMILES)
> 10	> 10	–	–	Cc1ccc2c(NC3CCCCC3)c(Cc3ccccc3)cnc2n1
8.73	4.16	–	–	Cc1ccc2c(O)c(Cc3ccccc3Cl)cnc2n1
0.586	–	0.067	–	O=C(NCc1ccccc1)c1cnc2nc(Cl)ccc2c1O
> 10	–	–	–	O=C(NCc1ccccc1)c1cnc2[nH]c(=O)ccc2c1O
> 10	4.37	0.74	2.41	COc1ccc(CNC(=O)c2cnc3nc(C)ccc3c2O)cc1
5.32	–	–	–	O=C(NCc1ccccc1)c1cnc2nc(Br)ccc2c1O
0.22	> 10	0.72	> 10	Cc1ccc2c(NN)c(Cc3ccccc3)cnc2n1
1.77	1.65	–	–	Cc1ccc2c(O)c(C(=O)NCc3ccc(F)cc3)cnc2n1
> 10	–	–	–	O=C(NCc1ccccc1)c1cnc2nc(NC3CCCCC3)ccc2c1O
1.63	–	0.099	–	Cc1ccc2c(O)c(C(=O)NCc3ccc([N+](=O)[O-])cc3)cnc2n1
> 10	> 10	–	–	Cc1ccc2c(Cl)c(Cc3ccccc3)cnc2n1
7.59	–	0.588	–	Cc1ccc2c(O)c(C(=O)NCc3ccc(NC(=O)c4ccccc4)cc3)cnc2n1
> 10	> 10	1.43	0.64	Cc1ccc2c(O)c(C(=O)NCCC(C)C)cnc2n1
> 10	–	> 10	–	O=C(NCc1ccccc1)c1cnc2nc(N(CCO)CCO)ccc2c1O
> 10	4.18	> 10	3.33	Cc1ccc2c(O)c(Cc3ccccc3)cnc2n1
0.977	–	–	–	O=C(NCc1ccccc1)c1cnc2nc(NCCc3ccccc3)ccc2c1O
> 10	> 10	–	–	Cc1ccc2c(O)c(C(=O)NN3CCN(C)CC3)cnc2n1
3.34	> 10	3.36	5.36	Cc1ccc2c(N=[N+]=[N-])c(Cc3ccccc3)cnc2n1
0.97	0.63	–	–	Nc1ccc2c(O)c(C(=O)NCc3ccccc3)cnc2n1
> 10	–	–	–	CC(=O)N(C(C)=O)c1ccc(CNC(=O)c2cnc3nc(C)ccc3c2O)cc1
> 10	> 10	8.66	> 10	Cc1ccc2c(O)c(C(=O)NN3CCOCC3)cnc2n1
1.35	0.3	–	–	Cc1ccc2c(O)c(C(=O)NCc3ccco3)cnc2n1
